The values below come from ChEMBL document CHEMBL3352809, “Discovery of a Negative Allosteric Modulator of GABAB Receptors” (ACS Med Chem Lett, 2014).

Activity calls are given as the source filed them. No cut-off for these calls is given here.

For assay [1], the target named is T1, GABA-B receptor (Homo sapiens) (UniProt Q9UBS5+O75899). Nature of the assay: (§1) Negative allosteric modulation of recombinant HA-tagged GB1 subunit/Flag-tagged GB2 subunit receptor (unknown origin) expressed in HEK293 cells co-expressing Gqi9 G-protein assessed as inhibition of GABA-induced IP production by liquid scintillation counting. Type of assay: cell-based. The method, boiled down:
(§2)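 IP3 formation in HEK293 cells overexpressing GABA_B receptors (GB1 + GB2) and Gq_i9 chimeric proteins. Compounds were tested at 100 μM against GABA 1 μM, with GABA dose-response curves run with or without compound. Inhibition curves were run with compound titrated in the presence of 1 μM GABA to derive IC50. Data are mean SEM of three independent experiments.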

Assay [2] addresses GABA-B receptor (Homo sapiens, UniProt O75899+Q9UBS5). The assay is described as §1. Type of assay: cell-based. The method, boiled down:
as §2

The subject of assay [3] is HEK293. As to the kind of experiment: Effect on ERK1/2 protein expression in HEK293 cells at 100 uM by immunoblotting. As to conditions: Homo sapiens. Type of assay: functional, cell-based. The method, boiled down:
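ERK1/2 phosphorylation in HEK293 cells overexpressing GABA_B receptors (GB1 + GB2), stimulated with baclofen (100 μM) or CGP7930 (100 μM), with or without test compound at 100 μM. Data are mean SEM of three independent experiments. Significance was taken versus agonist alone.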
(In general: In western blotting, separated proteins are transferred to a membrane and probed.)

Assay [4] has as its target T1, GABA-B receptor (Homo sapiens). As to the kind of experiment: Negative allosteric modulation of recombinant HA-tagged GB1 subunit/Flag-tagged GB2 subunit receptor (unknown origin) expressed in HEK293 cells co-expressing Gqi9 G-protein assessed as inhibition of GABA-induced Ca2+ release at 50 uM by fluorescence assay. Type of assay: functional, cell-based. In short, it runs like this:
(§3)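 Test compound was at 50 μM. Agonists were GABA 100 μM for GABA_B and glutamate 10 μM for mGluR1, 2 and 5. Response was compared with agonist alone. Data are mean SEM of three independent experiments.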

In assay [5] the target is Metabotropic glutamate receptor 1 (Homo sapiens) (UniProt Q13255). Nature of the assay: Negative allosteric modulation of mGluR1 (unknown origin) expressed in HEK293 cells assessed as inhibition of glutamate-induced Ca2+ release at 50 uM by fluorescence assay. In kind it is functional, cell-based. The method, boiled down:
as §3

Assay [6] concerns the target Metabotropic glutamate receptor 2 (Homo sapiens) (UniProt Q14416). Nature of the assay: Negative allosteric modulation of mGluR2 (unknown origin) expressed in HEK293 cells co-expressing Gqi9 G-protein assessed as inhibition of glutamate-induced Ca2+ release at 50 uM by fluorescence assay. In kind it is functional, cell-based. In short, it runs like this:
as §3

Assay [7] has as its target Metabotropic glutamate receptor 5 (Homo sapiens) (UniProt P41594). As to the kind of experiment: Negative allosteric modulation of mGluR5 (unknown origin) expressed in HEK293 cells assessed as inhibition of glutamate-induced Ca2+ release at 50 uM by fluorescence assay. In kind it is functional, cell-based. In short, it runs like this:
as §3

The target of assay [8] is T1, GABA-B receptor (Homo sapiens). Nature of the assay: Displacement of [3H]CGP54626 from recombinant HA-tagged GB1 subunit/Flag-tagged GB2 subunit receptor (unknown origin) expressed in CHO cells up to 100 uM by scintillation proximity assay. In kind it is cell-based. On the technique in general: Loss of bound radioactivity is the signal in a displacement assay; it reports binding, not function.

Sequence of GABA-B receptor (Q9UBS5 whole entry): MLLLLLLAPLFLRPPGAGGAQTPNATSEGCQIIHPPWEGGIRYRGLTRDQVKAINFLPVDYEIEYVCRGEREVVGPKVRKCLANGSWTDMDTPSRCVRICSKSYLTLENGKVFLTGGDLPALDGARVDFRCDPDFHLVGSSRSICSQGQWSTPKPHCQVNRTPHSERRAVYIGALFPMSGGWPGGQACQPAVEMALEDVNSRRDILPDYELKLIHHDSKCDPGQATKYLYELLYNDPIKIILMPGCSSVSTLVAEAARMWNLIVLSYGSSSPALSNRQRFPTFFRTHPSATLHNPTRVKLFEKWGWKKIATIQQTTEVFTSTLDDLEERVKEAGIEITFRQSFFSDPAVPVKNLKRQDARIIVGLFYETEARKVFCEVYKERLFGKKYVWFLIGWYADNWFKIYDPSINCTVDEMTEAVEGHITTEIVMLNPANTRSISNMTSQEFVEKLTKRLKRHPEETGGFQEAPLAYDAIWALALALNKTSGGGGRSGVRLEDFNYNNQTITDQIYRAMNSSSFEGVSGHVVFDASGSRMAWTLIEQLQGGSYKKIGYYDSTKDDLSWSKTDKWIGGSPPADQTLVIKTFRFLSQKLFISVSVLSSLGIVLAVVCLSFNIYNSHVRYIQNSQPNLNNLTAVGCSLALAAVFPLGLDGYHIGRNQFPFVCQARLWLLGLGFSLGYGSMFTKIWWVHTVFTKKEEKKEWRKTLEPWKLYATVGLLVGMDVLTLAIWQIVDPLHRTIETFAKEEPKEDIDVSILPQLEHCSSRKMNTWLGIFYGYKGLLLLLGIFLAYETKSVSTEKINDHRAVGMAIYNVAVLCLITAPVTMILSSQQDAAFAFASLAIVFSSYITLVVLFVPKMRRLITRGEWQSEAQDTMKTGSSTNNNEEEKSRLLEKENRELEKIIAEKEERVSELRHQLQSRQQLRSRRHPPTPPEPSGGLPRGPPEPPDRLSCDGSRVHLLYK
Sequence of GABA-B receptor (O75899 whole entry): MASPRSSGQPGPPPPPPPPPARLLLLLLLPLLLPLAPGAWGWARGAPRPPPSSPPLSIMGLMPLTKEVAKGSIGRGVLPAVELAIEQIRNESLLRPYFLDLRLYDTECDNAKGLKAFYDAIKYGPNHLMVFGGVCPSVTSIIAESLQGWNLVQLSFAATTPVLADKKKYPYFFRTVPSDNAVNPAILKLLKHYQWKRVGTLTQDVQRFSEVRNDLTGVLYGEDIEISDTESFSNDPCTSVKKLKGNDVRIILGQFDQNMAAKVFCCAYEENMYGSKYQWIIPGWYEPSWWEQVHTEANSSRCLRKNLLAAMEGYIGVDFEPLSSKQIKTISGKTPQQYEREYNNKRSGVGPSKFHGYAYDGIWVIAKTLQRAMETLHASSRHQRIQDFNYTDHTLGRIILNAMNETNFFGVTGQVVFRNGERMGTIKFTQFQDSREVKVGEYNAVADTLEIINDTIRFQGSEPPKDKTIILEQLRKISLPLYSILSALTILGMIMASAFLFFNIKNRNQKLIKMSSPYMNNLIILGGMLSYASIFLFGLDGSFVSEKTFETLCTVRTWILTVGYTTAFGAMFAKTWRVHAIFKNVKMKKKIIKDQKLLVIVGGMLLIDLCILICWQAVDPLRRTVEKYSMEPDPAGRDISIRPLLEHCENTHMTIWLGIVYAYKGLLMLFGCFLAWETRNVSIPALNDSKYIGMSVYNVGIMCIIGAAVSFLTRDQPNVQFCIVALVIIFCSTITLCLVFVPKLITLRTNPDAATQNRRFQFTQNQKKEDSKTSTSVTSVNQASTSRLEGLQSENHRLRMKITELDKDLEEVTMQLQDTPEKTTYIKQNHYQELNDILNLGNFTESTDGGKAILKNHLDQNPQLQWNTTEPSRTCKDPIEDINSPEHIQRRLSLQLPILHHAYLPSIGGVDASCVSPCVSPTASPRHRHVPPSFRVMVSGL
Sequence of Metabotropic glutamate receptor 5 (Homo sapiens) (P41594 21-1212 limits assumed): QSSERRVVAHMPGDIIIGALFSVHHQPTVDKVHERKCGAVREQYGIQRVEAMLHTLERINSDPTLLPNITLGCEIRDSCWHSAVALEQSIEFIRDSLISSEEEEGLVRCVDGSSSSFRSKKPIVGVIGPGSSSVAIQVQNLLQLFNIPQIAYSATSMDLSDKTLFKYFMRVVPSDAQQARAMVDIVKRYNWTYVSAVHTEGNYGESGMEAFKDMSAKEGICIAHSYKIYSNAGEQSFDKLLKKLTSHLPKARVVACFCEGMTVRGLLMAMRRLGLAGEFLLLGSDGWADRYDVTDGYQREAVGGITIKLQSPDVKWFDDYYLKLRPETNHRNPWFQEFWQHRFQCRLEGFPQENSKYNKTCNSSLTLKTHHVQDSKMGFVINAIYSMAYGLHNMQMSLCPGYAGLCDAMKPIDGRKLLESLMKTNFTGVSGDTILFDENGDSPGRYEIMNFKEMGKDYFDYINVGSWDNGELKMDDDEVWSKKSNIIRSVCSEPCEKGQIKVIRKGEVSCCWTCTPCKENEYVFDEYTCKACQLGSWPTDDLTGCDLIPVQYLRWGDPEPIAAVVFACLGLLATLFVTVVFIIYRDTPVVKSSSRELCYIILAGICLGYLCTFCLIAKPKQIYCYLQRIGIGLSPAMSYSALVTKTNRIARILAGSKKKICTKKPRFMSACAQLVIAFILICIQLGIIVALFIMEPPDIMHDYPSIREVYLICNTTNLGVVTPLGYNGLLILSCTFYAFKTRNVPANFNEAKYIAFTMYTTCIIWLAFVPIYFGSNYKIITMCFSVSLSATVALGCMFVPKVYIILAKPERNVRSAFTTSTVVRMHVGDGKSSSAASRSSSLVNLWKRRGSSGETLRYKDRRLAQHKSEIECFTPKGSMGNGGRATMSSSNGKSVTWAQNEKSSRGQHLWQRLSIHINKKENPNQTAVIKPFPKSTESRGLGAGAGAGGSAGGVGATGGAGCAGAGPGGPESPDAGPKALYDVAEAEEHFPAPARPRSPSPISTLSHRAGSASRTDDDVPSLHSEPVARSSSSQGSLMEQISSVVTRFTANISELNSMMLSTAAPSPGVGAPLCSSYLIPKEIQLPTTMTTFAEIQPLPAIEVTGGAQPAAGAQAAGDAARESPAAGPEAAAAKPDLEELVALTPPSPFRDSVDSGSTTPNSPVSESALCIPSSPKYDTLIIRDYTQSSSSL
Sequence of Metabotropic glutamate receptor 2 (Homo sapiens) (Q14416 19-872 limits assumed): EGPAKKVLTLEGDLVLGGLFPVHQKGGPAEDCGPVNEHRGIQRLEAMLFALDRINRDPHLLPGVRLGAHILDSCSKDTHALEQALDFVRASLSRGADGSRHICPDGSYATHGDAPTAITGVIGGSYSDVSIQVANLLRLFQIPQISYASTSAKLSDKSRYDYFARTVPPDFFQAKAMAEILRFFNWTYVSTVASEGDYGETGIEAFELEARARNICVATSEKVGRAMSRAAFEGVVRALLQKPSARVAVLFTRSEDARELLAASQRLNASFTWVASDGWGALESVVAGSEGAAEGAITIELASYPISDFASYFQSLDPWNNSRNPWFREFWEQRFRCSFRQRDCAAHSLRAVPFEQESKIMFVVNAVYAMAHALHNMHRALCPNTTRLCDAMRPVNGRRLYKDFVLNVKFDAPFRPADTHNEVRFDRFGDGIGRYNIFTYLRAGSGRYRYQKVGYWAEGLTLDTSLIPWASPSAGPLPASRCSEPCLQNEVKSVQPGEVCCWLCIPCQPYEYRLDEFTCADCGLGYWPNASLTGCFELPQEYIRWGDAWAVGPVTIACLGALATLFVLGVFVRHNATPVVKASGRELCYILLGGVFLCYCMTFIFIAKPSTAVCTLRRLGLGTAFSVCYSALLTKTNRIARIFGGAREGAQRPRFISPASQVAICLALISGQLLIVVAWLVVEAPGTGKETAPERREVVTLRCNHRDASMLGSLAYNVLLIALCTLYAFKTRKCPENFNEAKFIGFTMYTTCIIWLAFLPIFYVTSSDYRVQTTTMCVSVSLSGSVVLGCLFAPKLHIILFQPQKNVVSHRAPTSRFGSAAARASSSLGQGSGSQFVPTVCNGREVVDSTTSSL
Sequence of Metabotropic glutamate receptor 1 (Homo sapiens) (Q13255 19-1194 limits assumed): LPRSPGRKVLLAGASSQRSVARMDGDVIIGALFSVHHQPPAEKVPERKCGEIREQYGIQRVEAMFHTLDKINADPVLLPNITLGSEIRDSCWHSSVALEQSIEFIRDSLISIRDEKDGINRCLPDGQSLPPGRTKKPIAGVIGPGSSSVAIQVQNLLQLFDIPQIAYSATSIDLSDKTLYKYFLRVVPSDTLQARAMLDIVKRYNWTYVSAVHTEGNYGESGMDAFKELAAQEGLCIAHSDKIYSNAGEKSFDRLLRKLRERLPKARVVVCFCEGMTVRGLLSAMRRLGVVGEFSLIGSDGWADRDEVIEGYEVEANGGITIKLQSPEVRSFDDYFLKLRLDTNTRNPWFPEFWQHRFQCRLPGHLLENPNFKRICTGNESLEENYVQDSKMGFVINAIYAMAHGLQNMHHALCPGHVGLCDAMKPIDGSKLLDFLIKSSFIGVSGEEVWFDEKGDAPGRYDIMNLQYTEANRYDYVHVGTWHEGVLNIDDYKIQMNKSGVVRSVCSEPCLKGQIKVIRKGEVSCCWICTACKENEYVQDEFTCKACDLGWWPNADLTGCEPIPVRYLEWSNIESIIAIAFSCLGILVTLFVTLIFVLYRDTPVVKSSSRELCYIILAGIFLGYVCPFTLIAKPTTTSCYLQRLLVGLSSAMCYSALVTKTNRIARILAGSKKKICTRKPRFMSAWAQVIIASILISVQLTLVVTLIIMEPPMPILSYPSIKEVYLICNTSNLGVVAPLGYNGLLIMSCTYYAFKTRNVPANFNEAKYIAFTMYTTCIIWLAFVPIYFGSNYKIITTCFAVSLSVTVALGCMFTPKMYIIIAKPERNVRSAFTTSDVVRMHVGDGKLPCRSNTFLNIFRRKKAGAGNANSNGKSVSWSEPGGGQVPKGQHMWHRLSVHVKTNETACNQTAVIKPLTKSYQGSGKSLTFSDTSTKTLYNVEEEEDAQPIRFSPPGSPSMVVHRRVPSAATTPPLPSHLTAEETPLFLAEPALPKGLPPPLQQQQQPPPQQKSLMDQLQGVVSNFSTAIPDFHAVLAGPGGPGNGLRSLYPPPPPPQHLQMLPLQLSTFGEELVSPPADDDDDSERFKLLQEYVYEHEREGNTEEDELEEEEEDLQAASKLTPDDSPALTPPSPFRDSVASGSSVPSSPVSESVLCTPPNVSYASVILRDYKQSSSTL

By IC50 is commonly meant the concentration that inhibits the measured activity by half. Regarding `CC(C)(C)c1cc(/C=C/C=O)cc(C(C)(C)C)c1O`, in assay [1], the inhibition result was “Dose-dependent effect”. Moreover, in assay [2], the IC50 stood at 21.3 µM.

Regarding `COC(O)CC(O)c1cc(C(C)(C)C)c(O)c(C(C)(C)C)c1` (stereo not given), the inhibition entry in assay [3] is “inactive”.

For the compound `CC(C)(C)c1cc(/C=C/C(=O)C(=O)O)cc(C(C)(C)C)c1O`, in assay [1], the inhibition result was “Dose-dependent effect”. The IC50 in assay [2] turned out to be 37.9 µM. The inhibition entry in assay [4] is “Active”. The inhibition entry in assay [5], in assay [6], in assay [7] and in assay [8] was “inactive” each time.
